Data published in ChEMBL document CHEMBL3232952, “Bisphosphonate prodrugs: synthesis and biological evaluation in HuH7 hepatocarcinoma cells” (Eur J Med Chem, 2014).
The source made the active and inactive calls. No cut-off for these calls is given here.

Legend:
[1] = (§1) Cytotoxicity against human HuH7 cells after 144 hrs by MTT assay; type: functional, cell-based; details: Huh-7, 144 h
Summary of the method: (§2)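 MTT assay. HuH7 cells were seeded at 5x10⁴/well and grown 24 h in complete medium, then switched to 2% FCS medium containing compound (10⁻⁶–10⁻³ M) for 144 h. Cells were washed with PBS, given MTT (2 mg/mL) for 4 h at 37 °C, and formazan was dissolved in DMSO. OD was read at 570 nm. Mean ± SD of three independent experiments.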

Huh-7 [2] = assay: as §1; type: functional, cell-based; summary of the method: as §2
Serum [3] = assay: Stability in human serum assessed as [31P] NMR chemical shift after 3 days by [31P]NMR spectroscopy; type: ADME, cell-free; details: 72 h
Huh-7 [4] = assay: Cytotoxicity against human HuH7 cells at 125 uM after 144 hrs by MTT assay in presence of IBMX; type: functional, cell-based
Summary of the method: (§3)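 MTT viability assay with the cells pretreated with IBMX (1 mM) before compound addition; the pretreatment time is given as 30 min in Methods and 1 h in the legend. Then 144 h exposure in 2% FCS medium, MTT (2 mg/mL) for 4 h at 37 °C, DMSO solubilisation and OD read at 570 nm. Mean ± SD of three independent experiments.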

[5] = Cell cycle arrest in human HuH7 cells assessed as accumulation at G1 phase after 144 hrs by […]propidium iodide staining-based FACS analysis; type: functional; details: Huh-7
Huh-7 [6] = assay: Induction of apoptosis in human HuH7 cells after 144 hrs by Annexin V/propidium iodide staining-based FACS analysis; type: functional, cell-based
Summary of the method: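 HuH7 cells were exposed to compound for 144 h, then treated and untreated cells were stained with Annexin V and PI. Flow cytometry scored early apoptosis as Ann V⁺/PI⁻ and late apoptosis as Ann V⁺/PI⁺.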

[7] = Stability in human HuH7 cell extract assessed as compound remaining by measuring [31P] NMR chemical shift at 0.5 mM after 5 days by [31P]NMR spectroscopy; type: ADME, cell-based; details: huh-7, 120 h, 500 µM
Serum [8] = assay: Stability in human serum assessed as [31P] NMR chemical shift after 1 day by [31P]NMR spectroscopy; type: ADME, cell-free; details: 24 h
[9] = Stability of the compound in cell culture medium assessed as [31P] NMR chemical shift after 1 day by [31P]NMR spectroscopy; type: physicochemical; details: 24 h
[10] = Stability of the compound in D2O assessed as [31P] NMR chemical shift after 5 days by [31P]NMR spectroscopy; type: physicochemical; details: 120 h
[11] = Stability of the compound in cell culture medium assessed as [31P] NMR chemical shift after 3 days by [31P]NMR spectroscopy; type: physicochemical; details: 72 h
[12] = Stability of the compound in D2O assessed as [31P] NMR chemical shift after 1 day by [31P]NMR spectroscopy; type: physicochemical; details: 24 h
Huh-7 [13] = assay: (§4) Antiinvasive activity against human HuH7 cells at 100 uM after 24 hrs by matrigel assay relative to control; type: functional
Summary of the method: (§5)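 Boyden chambers with 8 µm-pore filters coated with Matrigel. 2.5 × 10⁵ HuH7 cells were seeded in the upper well with 100 µM compound. HGF (20 ng/mL) in the lower chamber served as chemoattractant. After 24 h, non-invaded cells were wiped off, and filters were methanol-fixed and haematoxylin-stained. Cells on the lower surface were counted in 10 fields, expressed as % of control; mean ± SD of three independent experiments.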

[14] = Drug metabolism in human HuH7 cell extract assessed as phosphorylated metabolite formation by measuring [31P] NMR chemical shift at 0.5 mM after 5 days by [31P]NMR spectroscopy; type: ADME, cell-based; details: huh-7, 120 h, 500 µM
[15] = Cytotoxicity against human HuH7 cells at 250 uM after 144 hrs by MTT assay; type: functional; details: Huh-7, 144 h; summary of the method: as §2
[16] = Stability of the compound in D2O assessed as [31P] NMR chemical shift after 3 days by [31P]NMR spectroscopy; type: physicochemical; details: 72 h
Serum [17] = assay: Stability in human serum assessed as [31P] NMR chemical shift after 5 days by [31P]NMR spectroscopy; type: ADME, cell-free; details: 120 h
[18] = Stability of the compound in cell culture medium assessed as [31P] NMR chemical shift after 5 days by [31P]NMR spectroscopy; type: physicochemical; details: 120 h
[19] = Antimigratory activity against human HuH7 cells at 100 uM after 24 hrs relative to control; type: functional; details: Huh-7, 24 h
Summary of the method: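 Migration chambers with the insert undersides coated overnight at 4 °C with fibronectin (100 µg/mL). 2.5 × 10⁵ HuH7 cells were placed in the upper chamber with 100 µM compound, with HGF (20 ng/mL) in the lower chamber. After 24 h, non-migrated cells were scraped off, and cells on the lower face were fixed, stained and counted. Results are % of control set at 100%; triplicate.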

[20] = Cytotoxicity against human HuH7 cells at 1 mM after 144 hrs by MTT assay; type: cell-based; details: huh-7, 144 h, 1000 µM
Summary of the method: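 HuH7 cells plated at 5x10⁴ cells/well in complete medium for 24 h, then switched to 2% FCS medium with bisphosphonate (10^-6 to 10^-3 M range) for 144 h. PBS wash, then MTT (2 mg/mL) 4 h at 37 °C, formazan dissolved in DMSO, OD read at 570 nm. Mean ± SD of three independent experiments.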

[21] = Cytotoxicity against human HuH7 cells at 10 uM to 1 mM after 144 hrs by MTT assay; type: functional, Huh-7; summary of the method: as §2
Huh-7 [22] = assay: Cytotoxicity against human HuH7 cells at 400 uM after 144 hrs by MTT assay in presence of IBMX; type: functional, cell-based
Summary of the method: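 HuH7 cells pretreated with IBMX (1 mM) before bisphosphonate was added. Cells were seeded at 5x10⁴ cells/well and held 24 h in complete medium, then exposed 144 h to compound in 2% FCS medium. Read-out by MTT (2 mg/mL, 4 h, 37 °C), DMSO solubilisation, OD 570 nm. Mean ± SD of three independent experiments.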

[23] = as §4; type: functional, Huh-7; summary of the method: as §5
Huh-7 [24] = assay: Cytotoxicity against human HuH7 cells at 1 mM after 144 hrs by MTT assay in presence of IBMX; type: functional, cell-based; summary of the method: as §3

Q: Which IC50 [1] does the source give for O=P(O)(Oc1ccccc1)C(O)(c1ccc(Br)cc1)P(=O)(O)Oc1ccccc1 (stereo not given) here?
A: Its IC50 is 125 µM.

Q: What about the inhibition (Huh-7 [2]) of the same molecule?
A: The inhibition was “Dose-dependent effect”.

Q: What about the Stability (Serum [3]) of the same molecule?
A: Its Stability is 12.65 ppm.

Q: What about the Activity (Huh-7 [4]) of the same molecule?
A: The Activity was “inactive”.

Q: What about the Activity [5] of the same molecule?
A: The Activity was 58%.

Q: And the Activity (Huh-7 [6])?
A: The Activity was “Active”.

Q: What about the Stability [7] of the same molecule?
A: The Stability was 12.09 ppm.

Q: And the Stability (Serum [8])?
A: The Stability was 12.85 ppm.

Q: And the Stability [9]?
A: The Stability was 12.85 ppm.

Q: What about the Stability [10] of the same molecule?
A: Its Stability is 12.8 ppm.

Q: And the Stability [11]?
A: Its Stability is 12.83 ppm.

Q: And the Stability [12]?
A: The Stability was 12.8 ppm.

Q: What about the Activity (Huh-7 [13]) of the same molecule?
A: The Activity was “inactive”.

Q: And the Drug metabolism [14]?
A: The Drug metabolism was “metabolite_detected”.

Q: And the inhibition at 250 µM [15]?
A: The inhibition at 250 µM was 80%.

Q: And the Stability [16]?
A: Its Stability is 12.78 ppm.

Q: What about the Stability (Serum [17]) of the same molecule?
A: Its Stability is 12.8 ppm.

Q: What about the Stability [18] of the same molecule?
A: The Stability was 12.83 ppm.

Q: What about the inhibition at 100 µM [19] of the same molecule?
A: Its inhibition at 100 µM is 68%.

Q: For CC(C)Cn1c(=O)n(C)c(=O)c2[nH]cnc21 [ISOBUTYLMETHYLXANTHINE], which Activity [20] is on record?
A: The Activity was “Non-toxic”.

Q: For COP(=O)(O)C(O)(c1ccc(Br)cc1)P(=O)(O)OC (stereo not given), which “inhibition (INH)” value [21] is on record?
A: The value was 15%.

Q: Which IC50 [1] does the source give for O=P(O)(O)C(O)(c1ccc(Br)cc1)P(=O)(O)O here?
A: The IC50 was 440 µM.

Q: And the inhibition (Huh-7 [2])?
A: Its inhibition is “Dose-dependent effect”.

Q: And the Activity (Huh-7 [22])?
A: The Activity was “Active”.

Q: What about the Activity [5] of the same molecule?
A: The Activity was 58%.

Q: What about the Activity (Huh-7 [6]) of the same molecule?
A: Its Activity is “Active”.

Q: And the Activity [23]?
A: The Activity was 40%.

Q: And the inhibition at 100 µM [19]?
A: The inhibition at 100 µM was 95%.

Q: What does the source list for O.O=P(O)(O)C(O)(Cn1ccnc1)P(=O)(O)O [ZOLEDRONIC ACID]?
A: IC50 [1]: 60 µM; Activity [23]: 54%; inhibition at 250 µM [15]: 80%; inhibition at 100 µM [19]: 72%

Q: What does the source list for O=P(O)(Oc1ccccc1)C(O)(c1ccccc1)P(=O)(O)Oc1ccccc1 (stereo not given)?
A: IC50 [1]: 555 µM; inhibition (Huh-7 [2]): Dose-dependent effect; Activity (Huh-7 [24]): inactive

Q: What does the source list for O=P(O)(O)C(O)(c1ccccc1)P(=O)(O)O?
A: Activity (Huh-7 [24]): Active; inhibition (INH) [21]: 15%

Q: For O=P(O)(O)C(O)(c1ccc(Br)cc1)P(=O)(O)Oc1ccccc1 (stereo not given), which IC50 [1] is on record?
A: The IC50 was 100 µM.

Q: And the inhibition (Huh-7 [2])?
A: Its inhibition is “Dose-dependent effect”.

Q: And the inhibition at 250 µM [15]?
A: The inhibition at 250 µM was 80%.
